The results in this text go back to ChEMBL document CHEMBL1127395, “Synthesis and antimicrobial activity of novel 3-[(aminopyrimidiniumyl)thio]methyl cephalosporins” (1994).

≈ marks a conversion by molar mass, not a printed value.

One assay has as its system Citrobacter freundii. Put plainly: In vitro minimum inhibitory concentration for Citrobacter freundii (ATCC-8090) by agar dilution method. The assay is classed as functional. The method, boiled down:
(§1)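 Two-fold serial dilutions of each compound dispersed in Mueller-Hinton agar; plates spot-inoculated with 2 μL of standard test strain at 10^7 CFU/mL, incubated 37 °C for 20 h; MIC read as lowest concentration inhibiting growth.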

The subject of another assay is Enterobacter cloacae. Kind of assay: In vitro minimum inhibitory concentration for Enterobacter cloacae (ATCC-27508) by agar dilution method. The assay is classed as functional. The method in brief:
as §1

The test system of the next assay is Klebsiella aerogenes. Kind of assay: In vitro minimum inhibitory concentration for Enterobacter aerogenes (ATCC-29751) by agar dilution method. The assay is classed as functional. The method, boiled down:
as §1

The next assay relates to Klebsiella pneumoniae. Kind of assay: In vitro minimum inhibitory concentration for Klebsiella pneumoniae (ATCC-10031) by agar dilution method. The assay is classed as functional.
Assay [1] relates to Pseudomonas aeruginosa. Put plainly: In vitro minimum inhibitory concentration for Pseudomonas aeruginosa (ATCC-27853) by agar dilution method. Type of assay: functional. The method, boiled down:
as §1

The next assay relates to Proteus vulgaris. Kind of assay: In vitro minimum inhibitory concentration for Proteus vulgaris (ATCC-6059) by agar dilution method. The assay is classed as functional. The method, boiled down:
as §1

A further assay relates to Salmonella typhimurium. Put plainly: In vitro minimum inhibitory concentration for Salmonella Typhimurium (ATCC-14028) by agar dilution method. The assay is classed as functional, Salmonella enterica subsp. enterica serovar Typhimurium. The method in brief: as §1
For the next assay, the system named is Serratia marcescens. Put plainly: In vitro minimum inhibitory concentration for Serratia marcescens (ATCC-27117) by agar dilution method. Type of assay: functional. The method in brief:
as §1

For assay [2], the system named is Staphylococcus epidermidis. Put plainly: In vitro minimum inhibitory concentration for Staphylococcus epidermidis (ATCC-12228) by agar dilution method. Type of assay: functional. The method in brief: as §1
The subject of the next assay is Staphylococcus aureus. Put plainly: In vitro minimum inhibitory concentration for Staphylococcus aureus (ATCC 6538p) by agar dilution method. The assay is classed as functional. The method, boiled down: as §1
A further assay deals with Escherichia coli. Put plainly: In vitro minimum inhibitory concentration for Escherichia coli (ATCC-10536) by agar dilution method. Type of assay: functional. The method in brief:
as §1

Assay [3] has as its system Pseudomonas aeruginosa. Kind of assay: In vitro minimum inhibitory concentration for Pseudomonas aeruginosa (ATCC 10145) by agar dilution method. Type of assay: functional. The method, boiled down:
as §1

[4] abbreviates: Citrobacter freundii, read-out: MIC.
[5] abbreviates: Enterobacter cloacae, read-out: MIC.
The mark [6] stands for this setting: Klebsiella aerogenes, read-out: MIC.
The mark [7] stands for this setting: Klebsiella pneumoniae, read-out: MIC.
The mark [8] stands for this setting: Pseudomonas aeruginosa, read-out: MIC.
Setting [9] is: Proteus vulgaris, read-out: MIC.
Where [10] appears, read: Salmonella enterica, read-out: MIC.
The mark [11] stands for this setting: Serratia marcescens, read-out: MIC.
Setting [12] is: Staphylococcus epidermidis, read-out: MIC.
Where [13] appears, read: Staphylococcus aureus, ATCC 6538p, read-out: MIC.
[14] abbreviates: Escherichia coli, read-out: MIC.

On to `Cc1ccc(-[n+]2c(N)cc(N)nc2SCC2=C(C(=O)[O-])N3C(=O)C(NC(=O)/C(=N\OC(C)(C)C(=O)O)c4cnc(N)s4)C3SC2)c(C)c1` (centres undefined), for which the MIC is 2 µg/mL (≈ 2.8 µM) with Citrobacter freundii (setting [4]); 0.13 µg/mL (≈ 0.182 µM) with Enterobacter cloacae (setting [5]); 2 µg/mL (≈ 2.8 µM) in the assay with Klebsiella aerogenes (setting [6]); 0.13 µg/mL (≈ 0.182 µM) in the assay on Klebsiella pneumoniae (setting [7]); 2 µg/mL (≈ 2.8 µM) in the assay with Pseudomonas aeruginosa [1] (setting [8]); 0.25 µg/mL (≈ 0.35 µM) with Proteus vulgaris (setting [9]). In addition, the MIC with Salmonella typhimurium (setting [10]) stood at 2 µg/mL (≈ 2.8 µM); with Serratia marcescens (setting [11]) it was 2 µg/mL (≈ 2.8 µM); in [2] (setting [12]) it was 2 µg/mL (≈ 2.8 µM); with Staphylococcus aureus (setting [13]) it was 4 µg/mL (≈ 5.6 µM); in the assay on Escherichia coli (setting [14]), 0.5 µg/mL (≈ 0.7 µM); against Pseudomonas aeruginosa [3], 8 µg/mL (≈ 11.2 µM).

Take `Cn1c(O)c[n+]2c(SCC3=C(C(=O)[O-])N4C(=O)C(NC(=O)/C(=N\OC(C)(C)C(=O)O)c5cnc(N)s5)C4SC3)nc(N)cc12` (centres undefined): the MIC with Citrobacter freundii (setting [4]) was found to be 0.25 µg/mL (≈ 0.377 µM); in the assay with Enterobacter cloacae (setting [5]), 0.03 µg/mL (≈ 0.0452 µM); in the assay with Klebsiella aerogenes (setting [6]), 4 µg/mL (≈ 6.03 µM); with Klebsiella pneumoniae (setting [7]), 0.13 µg/mL (≈ 0.196 µM); in the assay with Pseudomonas aeruginosa [1] (setting [8]) it was 4 µg/mL (≈ 6.03 µM); with Proteus vulgaris (setting [9]), 0.06 µg/mL (≈ 0.0904 µM). Moreover, the MIC with Salmonella typhimurium (setting [10]) worked out at 0.5 µg/mL (≈ 0.753 µM); in the assay on Serratia marcescens (setting [11]) it was 0.5 µg/mL (≈ 0.753 µM); in assay [2] (setting [12]), 4 µg/mL (≈ 6.03 µM); in the assay with Staphylococcus aureus (setting [13]), 16 µg/mL (≈ 24.1 µM); with Escherichia coli (setting [14]), 0.13 µg/mL (≈ 0.196 µM); with Pseudomonas aeruginosa [3] it was 4 µg/mL (≈ 6.03 µM).

As for `Cn1cn[n+]2c(SCC3=C(C(=O)[O-])N4C(=O)C(NC(=O)/C(=N\OC(C)(C)C(=O)O)c5cnc(N)s5)C4SC3)nc(N)cc12` (centres undefined), the MIC in the assay with Citrobacter freundii (setting [4]) is 0.13 µg/mL (≈ 0.2 µM); in the assay on Enterobacter cloacae (setting [5]), 0.02 µg/mL (≈ 0.0308 µM); in the assay on Klebsiella aerogenes (setting [6]) it was 1 µg/mL (≈ 1.54 µM); with Klebsiella pneumoniae (setting [7]) it was 0.06 µg/mL (≈ 0.0925 µM); with Pseudomonas aeruginosa [1] (setting [8]) it was 2 µg/mL (≈ 3.08 µM); in the assay with Proteus vulgaris (setting [9]), 0.06 µg/mL (≈ 0.0925 µM). Moreover, the MIC in the assay on Salmonella typhimurium (setting [10]) turned out to be 0.25 µg/mL (≈ 0.385 µM); with Serratia marcescens (setting [11]), 0.25 µg/mL (≈ 0.385 µM); in assay [2] (setting [12]), 1 µg/mL (≈ 1.54 µM); with Staphylococcus aureus (setting [13]), 8 µg/mL (≈ 12.3 µM); with Escherichia coli (setting [14]), 0.06 µg/mL (≈ 0.0925 µM); in the assay on Pseudomonas aeruginosa [3] it was 4 µg/mL (≈ 6.17 µM).

On to `Cn1cc[n+]2c(SCC3=C(C(=O)[O-])N4C(=O)C(NC(=O)/C(=N\OC(C)(C)C(=O)O)c5cnc(N)s5)C4SC3)nc(N3CCOCC3)cc12` (centres undefined), for which the MIC with Citrobacter freundii (setting [4]) is 0.5 µg/mL (≈ 0.697 µM); in the assay with Enterobacter cloacae (setting [5]) it was 0.06 µg/mL (≈ 0.0836 µM); in the assay with Klebsiella aerogenes (setting [6]), 8 µg/mL (≈ 11.1 µM); in the assay on Klebsiella pneumoniae (setting [7]), 0.25 µg/mL (≈ 0.348 µM); in the assay with Pseudomonas aeruginosa [1] (setting [8]) it was 4 µg/mL (≈ 5.57 µM); with Proteus vulgaris (setting [9]), 0.25 µg/mL (≈ 0.348 µM). Besides, the MIC with Salmonella typhimurium (setting [10]) came out at 0.5 µg/mL (≈ 0.697 µM); with Serratia marcescens (setting [11]), 0.5 µg/mL (≈ 0.697 µM); in assay [2] (setting [12]) it was 2 µg/mL (≈ 2.79 µM); in the assay with Staphylococcus aureus (setting [13]), 8 µg/mL (≈ 11.1 µM); with Escherichia coli (setting [14]), 0.25 µg/mL (≈ 0.348 µM); with Pseudomonas aeruginosa [3], 8 µg/mL (≈ 11.1 µM).

`CC(C)(O/N=C(\C(=O)NC1C(=O)N2C(C(=O)[O-])=C(CSc3nc(N)cc(N)[n+]3-c3ccc(O)cc3)CSC12)c1cnc(N)s1)C(=O)O` (centres undefined): the MIC with Citrobacter freundii (setting [4]) was found to be 0.25 µg/mL (≈ 0.356 µM); in the assay with Enterobacter cloacae (setting [5]), 0.06 µg/mL (≈ 0.0855 µM); in the assay with Klebsiella aerogenes (setting [6]) it was 2 µg/mL (≈ 2.85 µM); in the assay on Klebsiella pneumoniae (setting [7]), 0.13 µg/mL (≈ 0.185 µM); with Pseudomonas aeruginosa [1] (setting [8]), 1 µg/mL (≈ 1.42 µM); in the assay with Proteus vulgaris (setting [9]), 0.13 µg/mL (≈ 0.185 µM). For the same molecule, the MIC in the assay with Salmonella typhimurium (setting [10]) came out at 0.5 µg/mL (≈ 0.712 µM); with Serratia marcescens (setting [11]), 0.5 µg/mL (≈ 0.712 µM); in assay [2] (setting [12]), 2 µg/mL (≈ 2.85 µM); with Staphylococcus aureus (setting [13]) it was 4 µg/mL (≈ 5.7 µM); in the assay on Escherichia coli (setting [14]), 0.25 µg/mL (≈ 0.356 µM); against Pseudomonas aeruginosa [3], 2 µg/mL (≈ 2.85 µM).

Turning to `CC(C)(O/N=C(\C(=O)NC1C(=O)N2C(C(=O)[O-])=C(CSc3nc(N)cc(N)[n+]3-c3ccccc3)CSC12)c1cnc(N)s1)C(=O)O` (centres undefined), the MIC was determined as 0.25 µg/mL (≈ 0.365 µM) in the assay with Citrobacter freundii (setting [4]); 0.06 µg/mL (≈ 0.0875 µM) in the assay with Enterobacter cloacae (setting [5]); 0.5 µg/mL (≈ 0.729 µM) with Klebsiella aerogenes (setting [6]); 0.13 µg/mL (≈ 0.19 µM) in the assay with Klebsiella pneumoniae (setting [7]); 2 µg/mL (≈ 2.92 µM) with Pseudomonas aeruginosa [1] (setting [8]); 0.13 µg/mL (≈ 0.19 µM) in the assay on Proteus vulgaris (setting [9]). In addition, the MIC in the assay with Salmonella typhimurium (setting [10]) was determined as 0.5 µg/mL (≈ 0.729 µM); in the assay with Serratia marcescens (setting [11]), 0.5 µg/mL (≈ 0.729 µM); in assay [2] (setting [12]) it was 2 µg/mL (≈ 2.92 µM); with Staphylococcus aureus (setting [13]), 4 µg/mL (≈ 5.83 µM); in the assay on Escherichia coli (setting [14]), 0.25 µg/mL (≈ 0.365 µM); in the assay with Pseudomonas aeruginosa [3], 4 µg/mL (≈ 5.83 µM).

For the molecule `C[n+]1c(N)cc(N)nc1SCC1=C(C(=O)[O-])N2C(=O)C(NC(=O)/C(=N\OC(C)(C)C(=O)O)c3cnc(N)s3)C2SC1` (stereo in doubt; 23), the MIC in the assay with Citrobacter freundii turned out to be 0.13 µg/mL (≈ 0.208 µM); in the assay with Enterobacter cloacae, 0.06 µg/mL (≈ 0.0962 µM); with Klebsiella aerogenes it was 2 µg/mL (≈ 3.21 µM); in the assay with Klebsiella pneumoniae it was 0.06 µg/mL (≈ 0.0962 µM); in the assay with Pseudomonas aeruginosa [1], 2 µg/mL (≈ 3.21 µM); with Proteus vulgaris, 0.06 µg/mL (≈ 0.0962 µM). Further, the MIC in the assay with Salmonella typhimurium is 0.25 µg/mL (≈ 0.401 µM); against Serratia marcescens it was 0.13 µg/mL (≈ 0.208 µM); in assay [2], 2 µg/mL (≈ 3.21 µM); against Staphylococcus aureus, 4 µg/mL (≈ 6.41 µM); in the assay with Escherichia coli, 0.06 µg/mL (≈ 0.0962 µM).

As to `CC(C)(O/N=C(\C(=O)N[C@@H]1C(=O)N2C(C(=O)[O-])=C(C[n+]3ccccc3)CS[C@H]12)c1csc(N)n1)C(=O)O` [CEFTAZIDIME], the MIC is 0.13 µg/mL (≈ 0.238 µM) in the assay with Citrobacter freundii (setting [4]); 0.03 µg/mL (≈ 0.0549 µM) with Enterobacter cloacae (setting [5]); 4 µg/mL (≈ 7.32 µM) in the assay with Klebsiella aerogenes (setting [6]); 1 µg/mL (≈ 1.83 µM) in the assay with Pseudomonas aeruginosa [1] (setting [8]); 0.06 µg/mL (≈ 0.11 µM) with Proteus vulgaris (setting [9]); 0.25 µg/mL (≈ 0.457 µM) in the assay with Salmonella typhimurium (setting [10]). In addition, the MIC in the assay on Serratia marcescens (setting [11]) amounted to 0.13 µg/mL (≈ 0.238 µM); in assay [2] (setting [12]), 4 µg/mL (≈ 7.32 µM); in the assay on Staphylococcus aureus (setting [13]), 8 µg/mL (≈ 14.6 µM); with Escherichia coli (setting [14]), 0.06 µg/mL (≈ 0.11 µM); in the assay on Pseudomonas aeruginosa [3], 2 µg/mL (≈ 3.66 µM).
